ChEMBL document CHEMBL4811275, “Iodinated 1,2-diacylhydrazines, benzohydrazide-hydrazones and their analogues as dual antimicrobial and cytotoxic agents” (Bioorg Med Chem, 2021)
Converted amounts (≈) assume the structure as drawn.

Legend:
[1] = system: Staphylococcus epidermidis; assay: Antibacterial activity against Staphylococcus epidermidis ATCC 12228 assessed as reduction in bacterial growth incubated for 24 hrs by broth microdilution method; format: functional
Summary of the method: (§1)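 Cation-adjusted Mueller-Hinton broth microdilution per EUCAST, modified; compounds from DMSO stocks, final DMSO ≤1% v/v; scale starting from 0.49 µM. Static incubation at 35 ± 2 °C, dark, humidified, read at 24 and 48 h. MIC = lowest concentration with no visible growth by eye; duplicates, parallel readings within one dilution step; growth and medium/DMSO controls included.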

Enterococcus faecalis [2] = assay: Antibacterial activity against Enterococcus faecalis ATCC 29212 assessed as reduction in bacterial growth incubated for 24 hrs by broth microdilution method; format: functional; summary of the method: as §1
Escherichia coli [3] = assay: Antibacterial activity against Escherichia coli ATCC 25922 assessed as reduction in bacterial growth incubated for 24 hrs by broth microdilution method; format: functional; summary of the method: as §1
HepG2 [4] = assay: Cytotoxicity against human HepG2 cells assessed as reduction in cell viability incubated for 24 hrs by cell-titer 96 aqueous one solution cell proliferation assay; format: functional, cell-based; conditions: HepG2, 24 h
HK-2 = assay: Cytotoxicity against human HK-2 cells assessed as reduction in cell viability incubated for 24 hrs by cell-titer 96 aqueous one solution cell proliferation assay; format: cell-based; conditions: HK-2, 24 h
Escherichia coli [5] = assay: Antibacterial activity against Escherichia coli ATCC 25922 assessed as reduction in bacterial growth incubated for 48 hrs by broth microdilution method; format: functional; summary of the method: as §1
Staphylococcus aureus [6] = assay: Antibacterial activity against Staphylococcus aureus ATCC 29213 assessed as reduction in bacterial growth incubated for 48 hrs by broth microdilution method; format: functional; summary of the method: as §1
HepG2 [7] = assay: Antiproliferative activity against human HepG2 cells assessed as increase in caspase 3/7 level at 100 uM incubated for 24 hrs by Caspase-glo reagent based microplate reader analysis relative to control; format: functional
Summary of the method: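 HepG2 cells seeded at 15 000/well, compounds diluted in complete MEM, 24 h at 37 °C, 5% CO2; untreated vehicle controls. Caspase-Glo 3/7 reagent added, shaken 350 rpm at room temperature 60 min in dark, luminescence read. Expressed as fold of untreated control; triplicate wells, mean ± SD with n = 6.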

Staphylococcus aureus [8] = assay: Antibacterial activity against methicillin-resistant Staphylococcus aureus ATCC 43300 assessed as reduction in bacterial growth incubated for 24 hrs by broth microdilution method; format: functional
Summary of the method: (§2)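 EUCAST-based broth microdilution in cation-adjusted Mueller-Hinton broth. DMSO stocks, final DMSO ≤1% v/v, concentration scale starting from 0.49 µM. Static incubation at 35 ± 2 °C, dark and humidified. Run in duplicate, accepted only if parallel MICs differ by at most one dilution step. MIC is the lowest concentration with no visible growth by naked eye.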

Staphylococcus aureus [9] = assay: Antibacterial activity against Staphylococcus aureus ATCC 29213 assessed as reduction in bacterial growth incubated for 24 hrs by broth microdilution method; format: functional; summary of the method: as §1
Staphylococcus aureus [10] = assay: Antibacterial activity against methicillin-resistant Staphylococcus aureus ATCC 43300 assessed as reduction in bacterial growth incubated for 48 hrs by broth microdilution method; format: functional; summary of the method: as §2
[11] = system: Staphylococcus epidermidis; assay: Antibacterial activity against Staphylococcus epidermidis ATCC 12228 assessed as reduction in bacterial growth incubated for 48 hrs by broth microdilution method; format: functional; summary of the method: as §1
Enterococcus faecalis [12] = assay: Antibacterial activity against Enterococcus faecalis ATCC 29212 assessed as reduction in bacterial growth incubated for 48 hrs by broth microdilution method; format: functional; summary of the method: as §1
Pichia kudriavzevii [13] = assay: Antifungal activity against Candida krusei ATCC 6258 assessed as reduction in fungal growth incubated for 24 hrs by broth microdilution method based spectrophotometric analysis; format: functional
Lichtheimia corymbifera [14] = assay: Antifungal activity against Lichtheimia corymbifera CCM 8077 assessed as reduction in fungal growth incubated for 48 hrs by broth microdilution method based spectrophotometric analysis; format: functional
Candida albicans [15] = assay: Antifungal activity against Candida albicans ATCC 24443 assessed as reduction in fungal growth incubated for 48 hrs by broth microdilution method based spectrophotometric analysis; format: functional
Pichia kudriavzevii [16] = assay: Antifungal activity against Candida krusei ATCC 6258 assessed as reduction in fungal growth incubated for 48 hrs by broth microdilution method based spectrophotometric analysis; format: functional
[17] = system: Trichophyton interdigitale; assay: Antifungal activity against Trichophyton interdigitale ATCC 9533 assessed as reduction in fungal growth incubated for 72 hrs by broth microdilution method based spectrophotometric analysis; format: functional
Candida parapsilosis [18] = assay: Antifungal activity against Candida parapsilosis ATCC 22019 assessed as reduction in fungal growth incubated for 48 hrs by broth microdilution method based spectrophotometric analysis; format: functional; conditions: Lodderomyces parapsilosis
Lichtheimia corymbifera [19] = assay: Antifungal activity against Lichtheimia corymbifera CCM 8077 assessed as reduction in fungal growth incubated for 24 hrs by broth microdilution method based spectrophotometric analysis; format: functional
Candida parapsilosis [20] = assay: Antifungal activity against Candida parapsilosis ATCC 22019 assessed as reduction in fungal growth incubated for 24 hrs by broth microdilution method based spectrophotometric analysis; format: functional; conditions: Lodderomyces parapsilosis
[21] = system: Trichophyton interdigitale; assay: Antifungal activity against Trichophyton interdigitale ATCC 9533 assessed as reduction in fungal growth incubated for 120 hrs by broth microdilution method based spectrophotometric analysis; format: functional
Candida albicans [22] = assay: Antifungal activity against Candida albicans ATCC 24443 assessed as reduction in fungal growth incubated for 24 hrs by broth microdilution method based spectrophotometric analysis; format: functional
Candida albicans [23] = assay: Antifungal activity against Candida albicans ATCC 24443 assessed as reduction in fungal growth incubated for 48 hrs by broth microdilution method; format: functional
Summary of the method: (§3)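 Broth microdilution per EUCAST (yeasts and moulds), modified: twofold dilutions from DMSO (final ≤1% v/v) in RPMI-1640 with L-glutamine, 2% glucose, MOPS-buffered pH 7.0; scale from 0.49 µM. Static, dark, humidified, 35 ± 2 °C for 24 and 48 h (Trichophyton interdigitale 72 and 120 h). MIC = complete visible inhibition by eye; duplicates within one dilution step.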

Pichia kudriavzevii [24] = assay: Antifungal activity against Candida krusei ATCC 6258 assessed as reduction in fungal growth incubated for 24 hrs by broth microdilution method; format: functional; summary of the method: as §3
Candida albicans [25] = assay: Antifungal activity against Candida albicans ATCC 24443 assessed as reduction in fungal growth incubated for 24 hrs by broth microdilution method; format: functional; summary of the method: as §3
[26] = system: Trichophyton interdigitale; assay: Antifungal activity against Trichophyton interdigitale ATCC 9533 assessed as reduction in fungal growth incubated for 120 hrs by broth microdilution method; format: functional; summary of the method: as §3
Lichtheimia corymbifera [27] = assay: Antifungal activity against Lichtheimia corymbifera CCM 8077 assessed as reduction in fungal growth incubated for 48 hrs by broth microdilution method; format: functional; summary of the method: as §3
[28] = system: Trichophyton interdigitale; assay: Antifungal activity against Trichophyton interdigitale ATCC 9533 assessed as reduction in fungal growth incubated for 72 hrs by broth microdilution method; format: functional; summary of the method: as §3
Lichtheimia corymbifera [29] = assay: Antifungal activity against Lichtheimia corymbifera CCM 8077 assessed as reduction in fungal growth incubated for 24 hrs by broth microdilution method; format: functional; summary of the method: as §3
Candida parapsilosis [30] = assay: Antifungal activity against Candida parapsilosis ATCC 22019 assessed as reduction in fungal growth incubated for 24 hrs by broth microdilution method; format: functional; conditions: Lodderomyces parapsilosis; summary of the method: as §3
Candida parapsilosis [31] = assay: Antifungal activity against Candida parapsilosis ATCC 22019 assessed as reduction in fungal growth incubated for 48 hrs by broth microdilution method; format: functional; conditions: Lodderomyces parapsilosis; summary of the method: as §3
Pichia kudriavzevii [32] = assay: Antifungal activity against Candida krusei ATCC 6258 assessed as reduction in fungal growth incubated for 48 hrs by broth microdilution method; format: functional; summary of the method: as §3

SMILES	MIC [1] [µM]	MIC (Enterococcus faecalis [2]) [µM]	MIC (Escherichia coli [3]) [µM]	IC50 (HepG2 [4]) [µM]	IC50 (HK-2) [µM]	MIC (Escherichia coli [5]) [µM]	MIC (Staphylococcus aureus [6]) [µM]	MIC (Staphylococcus aureus [8]) [µM]	MIC (Staphylococcus aureus [9]) [µM]	MIC (Staphylococcus aureus [10]) [µM]	MIC [11] [µM]	MIC (Enterococcus faecalis [12]) [µM]	further results
O=C(N/N=C/c1cc(I)cc(I)c1O)c1ccc(C(F)(F)F)cc1	31.2 (≈ 17.5 µg/mL)	31.2 (≈ 17.5 µg/mL)	> 250	11.7	49.9	> 250	31.2 (≈ 17.5 µg/mL)	31.2 (≈ 17.5 µg/mL)	31.2 (≈ 17.5 µg/mL)	31.2 (≈ 17.5 µg/mL)	31.2 (≈ 17.5 µg/mL)	31.2 (≈ 17.5 µg/mL)	fold change (FC) (HepG2 [7]): 1.37
OC(Cn1cncn1)(Cn1cncn1)c1ccc(F)cc1F [FLUCONAZOLE]	–	–	–	–	–	–	–	–	–	–	–	–	MIC (Pichia kudriavzevii [13]): > 104 µM; MIC (Lichtheimia corymbifera [14]): > 104 µM; MIC (Candida albicans [15]): 6.5 µM (≈ 1.99 µg/mL); MIC (Pichia kudriavzevii [16]): > 104 µM; MIC [17]: 52.2 µM (≈ 16 µg/mL); MIC (Candida parapsilosis [18]): 3.3 µM (≈ 1.01 µg/mL); MIC (Lichtheimia corymbifera [19]): > 104 µM; MIC (Candida parapsilosis [20]): 3.3 µM (≈ 1.01 µg/mL); MIC [21]: 52.2 µM (≈ 16 µg/mL); MIC (Candida albicans [22]): 6.5 µM (≈ 1.99 µg/mL)
O=C(NNCc1cc(I)cc(I)c1O)c1ccc(F)cc1	62.5 (≈ 32 µg/mL)	31.2 (≈ 16 µg/mL)	> 500	52.2	–	> 500	125 (≈ 64 µg/mL)	62.5 (≈ 32 µg/mL)	62.5 (≈ 32 µg/mL)	125 (≈ 64 µg/mL)	62.5 (≈ 32 µg/mL)	62.5 (≈ 32 µg/mL)	MIC (Candida albicans [23]): > 125 µM; MIC (Pichia kudriavzevii [24]): > 125 µM; MIC (Candida albicans [25]): 125 µM (≈ 64 µg/mL); MIC [26]: 31.2 µM (≈ 16 µg/mL); MIC (Lichtheimia corymbifera [27]): 31.2 µM (≈ 16 µg/mL); MIC [28]: 15.6 µM (≈ 8 µg/mL); MIC (Lichtheimia corymbifera [29]): 15.6 µM (≈ 8 µg/mL); MIC (Candida parapsilosis [30]): > 125 µM; MIC (Candida parapsilosis [31]): > 125 µM; MIC (Pichia kudriavzevii [32]): > 125 µM
O=C(NNC(=O)c1cc(I)cc(I)c1O)c1ccc(I)cc1	62.5 (≈ 39.6 µg/mL)	125 (≈ 79.2 µg/mL)	> 250	25.1	> 100	> 250	250 (≈ 158 µg/mL)	125 (≈ 79.2 µg/mL)	250 (≈ 158 µg/mL)	250 (≈ 158 µg/mL)	125 (≈ 79.2 µg/mL)	250 (≈ 158 µg/mL)	–
